Data taken from ChEMBL document CHEMBL1821554, “Synthesis and anticancer activity of chalcone-pyrrolobenzodiazepine conjugates linked via 1,2,3-triazole ring side-armed with alkane spacers” (2011).
Active and inactive are the calls of the source. The rule behind the calls is not given here.

Legend:
[1] = test system: MCF7; experiment: Cell cycle arrest in human MCF7 cells assessed as accumulation at G0 phase at 10 uM after 24 hrs using propidium iodide staining based flow cytometric analysis (reference value: 1.27 +/- 0.08 %); format: functional
[2] = test system: MCF7; experiment: Induction of cell cycle arrest at G1 phase in human MCF7 cells at 4 uM after 24 hrs using propidium iodide staining based flow cytometric analysis; format: functional
Summary of the method: (§1)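 MCF-7 cells were seeded at 5 × 10^5 per 60 mm dish and grown for 24 h, then exposed to 4 µM compound for 24 h. Cells were trypsinized, fixed in ice-cold 70% ethanol at 4 °C for 30 min and treated with 1 mg/ml RNase at 37 °C for 30 min. They were stained with propidium iodide/citrate/Triton X-100, and DNA content was read on 20,000 events by flow cytometry. Three independent repeats.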

[3] = test system: MCF7; experiment: Cytotoxicity against human MCF7 cells assessed as reduction in cell viability at 2 uM after 24 hrs by MTT assay; format: functional, cell-based
[4] = Anticancer activity against human DWD cells by SRB method; format: functional
Summary of the method: (§2)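 Growth inhibition over a panel of human cancer lines (lung, ovarian, oral, colon, prostate, cervix, breast). Value is the 50% growth-inhibition concentration, reported as the mean ± standard error of the mean of three determinations.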

[5] = test system: COLO 205; experiment: Anticancer activity against human COLO205 cells by SRB method; format: functional; summary of the method: as §2
[6] = test system: MCF7; experiment: Anticancer activity against human MCF7 cells by SRB method; format: functional; summary of the method: as §2
[7] = test system: MCF7; experiment: Cell cycle arrest in human MCF7 cells assessed as accumulation at G2/M phase at 10 uM after 24 hrs using propidium iodide staining based flow cytometric analysis (reference value: 38.15 +/- 1.068 %); format: functional
[8] = test system: A549; experiment: Anticancer activity against human A549 cells by SRB method; format: functional; summary of the method: as §2
[9] = test system: A2780; experiment: Anticancer activity against human A2780 cells by SRB method; format: functional; summary of the method: as §2
[10] = test system: MCF7; experiment: Cell cycle arrest in human MCF7 cells assessed as accumulation at G0/G1 phase at 4 uM after 24 hrs using propidium iodide staining based flow cytometric analysis; format: functional; summary of the method: as §1
[11] = test system: MCF7; experiment: Cell cycle arrest in human MCF7 cells assessed as accumulation at S phase at 10 uM after 24 hrs using propidium iodide staining based flow cytometric analysis (reference value: 12.92 +/- 1 %); format: functional
[12] = test system: MCF7; experiment: Cell cycle arrest in human MCF7 cells assessed as accumulation at G1 phase at 10 uM after 24 hrs using propidium iodide staining based flow cytometric analysis (reference value: 47.64 +/- 1.49 %); format: functional
[13] = Anticancer activity against human Gurav cells by SRB method; format: functional; summary of the method: as §2
[14] = test system: PC-3; experiment: Anticancer activity against human PC3 cells by SRB method; format: functional; summary of the method: as §2
[15] = test system: MCF7; experiment: Cytotoxicity against human MCF7 cells assessed as reduction in cell viability at 4 uM after 24 hrs by MTT assay; format: functional, cell-based
Summary of the method: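 MCF-7 cells were seeded at 10,000 per well and left overnight, then treated with 4 µM compound for 24 h. MTT was added for 2 h at 37 °C, formazan was solubilized in extraction buffer, and OD was read at 570 nm. Untreated cells served as control. Three independent experiments, SD.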

[16] = test system: HOP-62; experiment: Anticancer activity against human HOP62 cells by SRB method; format: functional; summary of the method: as §2
[17] = test system: SiHa; experiment: Anticancer activity against human SiHa cells by SRB method; format: functional; summary of the method: as §2
[18] = test system: ZR-75-1; experiment: Anticancer activity against human ZR-75-1 cells by SRB method; format: functional; summary of the method: as §2
[19] = test system: KB; experiment: Anticancer activity against human KB cells by SRB method; format: functional; summary of the method: as §2
[20] = test system: MCF7; experiment: Downregulation of cyclin D1 protein expression in human MCF7 cells at 4 uM after 24 hrs by Western blot analysis; format: functional, cell-based
Summary of the method: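 MCF-7 cells at 80% confluency were treated with 4 µM compound for 24 h. Cells were lysed in RIPA buffer with protease inhibitors and protein was quantified by Bradford. 50 µg per lane was run on 12% SDS-PAGE and transferred to PVDF. Blots were probed overnight at 4 °C with rabbit polyclonal anti-cyclin D1, with β-actin as loading control, and detected by chemiluminescence.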

[21] = test system: MCF7; experiment: Induction of apoptosis in human MCF7 cells assessed as down regulation of Bcl-xL expression at 4 uM after 24 hrs by Western blot
[22] = target: G1/S-specific cyclin-D1 (Homo sapiens) (UniProt P24385); experiment: Down regulation of Cyclin D1 promoter activity expressed in human MCF7 cells co-transfected with luciferase gene at 4 uM after 24 hrs by luciferase reporter gene assay; format: cell-based
Chain of G1/S-specific cyclin-D1 (Homo sapiens) (P24385 whole entry): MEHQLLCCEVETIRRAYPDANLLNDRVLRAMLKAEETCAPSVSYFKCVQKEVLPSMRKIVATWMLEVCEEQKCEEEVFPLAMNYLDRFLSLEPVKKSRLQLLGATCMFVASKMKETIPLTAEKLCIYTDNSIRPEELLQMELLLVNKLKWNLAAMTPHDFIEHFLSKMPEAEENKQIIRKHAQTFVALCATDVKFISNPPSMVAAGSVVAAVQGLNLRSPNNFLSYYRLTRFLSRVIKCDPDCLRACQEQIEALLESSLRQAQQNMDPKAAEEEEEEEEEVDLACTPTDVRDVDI
Summary of the method: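 MCF-7 cells were transfected for 24 h with the cyclin D1 promoter (−1745) luciferase construct, which contains an NF-kB site. Cells were then treated with 4 µM compound (final) for a further 24 h, and lysate luciferase was measured by luminometer. Untransfected cells served as negative control and transfected untreated cells as control.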

[23] = test system: MCF7; experiment: Induction of apoptosis in human MCF7 cells assessed as down regulation of Bcl2 expression at 4 uM after 24 hrs by ELISA; format: functional, cell-based
Summary of the method: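 MCF-7 cells were treated with 4 µM compound for 24 h. Lysates were added to Bcl2 antibody-coated wells, followed by biotinylated anti-human Bcl2 monoclonal antibody, and bound Bcl2 was detected with streptavidin-HRP (sandwich ELISA).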

[24] = Down regulation of NF-kappaB activity expressed in human MCF7 cells transfected with NF-kB SEAP plasmid at 4 uM after 24 hrs by chemiluminescence-based luminometric analysis; format: cell-based
Summary of the method: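 MCF-7 cells were transiently transfected with the NF-kB SEAP plasmid using lipofectamine 2000. After 24 h, cells were treated with 4 µM compound for 24 h. Lysates were assayed with a chemiluminescent reagent and read by luminometry and by 30 min X-ray film exposure. Transfected untreated cells served as control.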

Compound: COc1cc2c(cc1OC)C(=O)N1C[C@@H](n3cc(COc4ccc(/C=C/C(=O)c5ccccc5O)cc4OC)nn3)C[C@H]1C=N2
- Activity [1]: 5.19%
- Activity [2]: Active
- Activity [3]: inactive
- GI50 [4]: 2700 nM
- GI50 [5]: 110 nM
- GI50 [6]: 2350 nM
- Activity [7]: 35.19%
- GI50 [8]: 2780 nM
- GI50 [9]: 150 nM
- Activity [10]: 55.24%
- Activity [11]: 8.71%
- Activity [12]: 50.9%
- GI50 [13]: 2510 nM
- GI50 [14]: 2230 nM

Compound: COc1ccc(/C=C/C(=O)c2ccc(O)cc2)cc1O
- Activity [1]: 10.15%
- Activity [15]: Active
- Activity [7]: 31.5%
- Activity [10]: 64.11%
- Activity [11]: 6.55%
- Activity [12]: 51.61%

Compound: COc1cc(/C=C/C(=O)c2ccccc2O)ccc1OCCCCCn1cc(COc2cc3c(cc2OC)C(=O)N2CCC[C@H]2C=N3)nn1
- GI50 [16]: 2560 nM
- GI50 [17]: 2710 nM
- Activity [1]: 7.81%
- Activity [2]: Active
- Activity [3]: inactive
- GI50 [4]: 2300 nM
- GI50 [5]: 140 nM
- GI50 [18]: 170 nM
- GI50 [6]: 2100 nM
- Activity [7]: 35.88%
- GI50 [8]: 170 nM
- GI50 [9]: 140 nM
- Activity [10]: 56.23%
- GI50 [19]: 180 nM
- Activity [11]: 9.89%
- Activity [12]: 46.39%
- GI50 [13]: 160 nM
- GI50 [14]: 2040 nM

Compound: COc1cccc2c1C(=O)c1c(O)c3c(c(O)c1C2=O)C[C@@](O)(C(=O)CO)C[C@@H]3O[C@H]1C[C@H](N)[C@H](O)[C@H](C)O1 [DOXORUBICIN]
- GI50 [16]: 140 nM
- GI50 [17]: 170 nM
- GI50 [4]: 100 nM
- GI50 [5]: 140 nM
- GI50 [6]: 170 nM
- GI50 [9]: 160 nM
- GI50 [19]: 170 nM
- GI50 [13]: 170 nM

Compound: COc1cc(/C=C/C(=O)c2ccccc2O)ccc1OCCCn1cc(COc2cc3c(cc2OC)C(=O)N2CCC[C@H]2C=N3)nn1
- GI50 [16]: 2920 nM
- Activity [1]: 12.06%
- Activity [20]: Active
- Activity [21]: Active
- Activity [2]: Active
- Activity [3]: inactive
- Activity [15]: Active
- GI50 [5]: 150 nM
- GI50 [18]: 2200 nM
- Activity [22]: Active
- Activity [23]: Active
- GI50 [6]: 2400 nM
- Activity [7]: 14.32%
- GI50 [8]: 2330 nM
- Activity [24]: Active
- GI50 [9]: 170 nM
- Activity [10]: 76.87%
- GI50 [19]: 2190 nM
- Activity [11]: 9.52%
- Activity [12]: 64.08%
- GI50 [13]: 2310 nM
- GI50 [14]: 2480 nM

Compound: COc1cc2c(cc1O)N=C[C@@H]1CCCN1C2=O
- GI50 [16]: 150 nM
- GI50 [17]: 170 nM
- Activity [1]: 7.62%
- Activity [20]: Active
- Activity [21]: Active
- Activity [15]: Active
- GI50 [5]: 110 nM
- Activity [22]: Active
- Activity [23]: Active
- GI50 [6]: 170 nM
- Activity [7]: 20.89%
- GI50 [8]: 160 nM
- Activity [24]: Active
- GI50 [9]: 140 nM
- Activity [10]: 71.1%
- GI50 [19]: 170 nM
- Activity [11]: 9.67%
- Activity [12]: 61.81%
- GI50 [13]: 160 nM
- GI50 [14]: 200 nM

Compound: COc1cc2c(cc1OCc1ccccc1)N=C[C@@H]1C[C@H](n3cc(COc4ccc(/C=C/C(=O)c5ccccc5O)cc4OC)nn3)CN1C2=O
- Activity [1]: 5.21%
- Activity [2]: Active
- Activity [3]: inactive
- Activity [7]: 32.06%
- Activity [10]: 59.79%
- Activity [11]: 6.65%
- Activity [12]: 54.61%

Compound: COc1cc(/C=C/C(=O)c2cc(Cl)ccc2O)ccc1OCCCCCn1cc(COc2cc3c(cc2OC)C(=O)N2CCC[C@H]2C=N3)nn1
- GI50 [16]: 2280 nM
- Activity [1]: 10.75%
- Activity [20]: Active
- Activity [21]: Active
- Activity [2]: Active
- Activity [3]: inactive
- GI50 [4]: 2300 nM
- GI50 [5]: 100 nM
- GI50 [18]: 2020 nM
- Activity [22]: Active
- Activity [23]: Active
- GI50 [6]: 180 nM
- Activity [7]: 22.06%
- GI50 [8]: 2090 nM
- Activity [24]: Active
- GI50 [9]: 150 nM
- Activity [10]: 60.18%
- Activity [11]: 7.28%
- Activity [12]: 60.56%
- GI50 [13]: 190 nM
- GI50 [14]: 190 nM

Compound: COc1cc(/C=C/C(=O)c2ccc(O)cc2)ccc1OCCCCn1cc(COc2cc3c(cc2OC)C(=O)N2CCC[C@H]2C=N3)nn1
- GI50 [16]: 190 nM
- GI50 [17]: 2520 nM
- GI50 [4]: < 160 nM
- GI50 [5]: 110 nM
- GI50 [18]: 160 nM
- GI50 [6]: 160 nM
- GI50 [8]: < 150 nM
- GI50 [9]: 110 nM
- GI50 [19]: 160 nM
- GI50 [13]: 130 nM
- GI50 [14]: 150 nM

Compound: COc1cc(/C=C/C(=O)c2cc(Cl)ccc2O)ccc1OCCCCn1cc(COc2cc3c(cc2OC)C(=O)N2CCC[C@H]2C=N3)nn1
- GI50 [16]: 2500 nM
- Activity [1]: 10.51%
- Activity [2]: Active
- Activity [3]: inactive
- GI50 [4]: < 170 nM
- GI50 [5]: < 100 nM
- GI50 [18]: 190 nM
- GI50 [6]: 160 nM
- Activity [7]: 31.07%
- GI50 [8]: 190 nM
- GI50 [9]: 130 nM
- Activity [10]: 61.38%
- GI50 [19]: 2660 nM
- Activity [11]: 7.74%
- Activity [12]: 50.63%
- GI50 [13]: 1660 nM
- GI50 [14]: 160 nM
